Experimental data taken from article PMC9394215 (Journal for Immunotherapy of Cancer, 2022).

Biological target: T1, human CD39 (Homo sapiens, UniProt P49961)
T1 sequence (P49961 1-510): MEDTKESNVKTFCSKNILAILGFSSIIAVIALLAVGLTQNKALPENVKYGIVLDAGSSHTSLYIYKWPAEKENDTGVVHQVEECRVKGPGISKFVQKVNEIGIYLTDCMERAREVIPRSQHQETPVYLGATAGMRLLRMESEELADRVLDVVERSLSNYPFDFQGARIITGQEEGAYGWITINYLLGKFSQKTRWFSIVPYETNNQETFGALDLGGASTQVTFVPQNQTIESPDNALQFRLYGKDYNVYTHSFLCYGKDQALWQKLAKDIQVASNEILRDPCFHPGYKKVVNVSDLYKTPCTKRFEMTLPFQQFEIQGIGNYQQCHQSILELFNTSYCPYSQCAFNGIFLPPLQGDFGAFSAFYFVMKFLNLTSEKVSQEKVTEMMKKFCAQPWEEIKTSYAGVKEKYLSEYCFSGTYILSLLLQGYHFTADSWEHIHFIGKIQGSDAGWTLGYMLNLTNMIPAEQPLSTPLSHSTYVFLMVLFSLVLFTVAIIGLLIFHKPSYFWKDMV
Format: biochemical
Details: for inhibition of CD39 (in words): library screen at 10 µM, figure 3
Summary of the method: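 CD39 came from human umbilical cord membranes (50.0 ng protein per well). Substrate was 50 µM ATP in 10 mM HEPES, 2 mM CaCl2, 1 mM MgCl2, pH 7.4, with ≤2% DMSO. Enzyme and test compound were preincubated 5 min at 37°C; reaction ran 15 min at 37°C. Malachite green/molybdate was added and A600 read after 20 min at 25°C, minus a heat-denatured enzyme blank. Screening was at 10 µM; curves spanned 0.1–300 µM; n=3.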

Cc1ccc(C(=O)Nc2ccc(CN3CCN(C)CC3)c(C(F)(F)F)c2)cc1C#Cc1cnc2cccnn12 [ponatinib, Ponatinib]
inhibition at 10 µM (read-out: inhibition of human CD39): 33%

C[C@@H](Oc1cc(-c2cnn(C3CCNCC3)c2)cnc1N)c1c(Cl)ccc(F)c1Cl [critozinib, Crizotinib]
inhibition of CD39 (in words): did not inhibit

CCc1cc2c(cc1N1CCC(N3CCOCC3)CC1)C(C)(C)c1[nH]c3cc(C#N)ccc3c1C2=O [alectinib, Alectinib]
inhibition of CD39 (in words): did not inhibit
